Data on 13 molecules can be found in ChEMBL document CHEMBL1121810, “Antihypertensive activity of 6-arylpyrido[2,3-d]pyrimidin-7-amine derivatives” (1981).

Common to all, as to type: functional
Assay [1] deals with Rattus norvegicus. The assay can be described thus: Maximum percent decrease in heart rate of spontaneously hypertensive rats, 10 hr after peroral administration of 50 mg/kg of compound. Particulars: route oral. In a few lines: (§1)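 Heart rate was derived from the pulsatile arterial pressure signal in conscious catheterized male SHR (22-24 weeks, 250-350 g), with continuous monitoring sampled 3 min per 30 min. Drug was given by gavage as a 4% gum acacia suspension at 2 mL/kg, dose as free base, to groups of 3-4 rats with mean pressure >150 mmHg. Individual 30-min means were compared with pretreatment values.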

For assay [2], the system named is Rattus norvegicus. Put plainly: Effect on heart rate of spontaneously hypertensive rats, 10 hr after peroral administration at 50 mg/kg. Particulars: route oral. In outline: as §1
Assay [3] relates to Rattus norvegicus. The assay can be described thus: Effect on heart rate of spontaneously hypertensive rats, 24 hr after peroral administration at 50 mg/kg. To be noted: route oral. In outline: as §1
The subject of assay [4] is Rattus norvegicus. Put plainly: Effect on heart rate of spontaneously hypertensive rats, 2 hr after peroral administration at 50 mg/kg. Particulars: route oral. In outline:
as §1

Assay [5] relates to Rattus norvegicus. Put plainly: Maximum percent decrease in heart rate of spontaneously hypertensive rats, 24 hours after peroral administration of 50 mg/kg of compound. To be noted: route oral. In outline: as §1
Assay [6] concerns Rattus norvegicus. Put plainly: (§2) Max effect on heart rate of spontaneously hypertensive rats, 3-5 hr after peroral administration of 3 mg/kg of compound. To be noted: route oral. In a few lines: as §1
In assay [7] the test system is Rattus norvegicus. Put plainly: Max effect on heart rate of spontaneously hypertensive rats, 3-5 hr after peroral administration of 10 mg/kg of compound. To be noted: route oral. In a few lines: as §1
For assay [8], the system named is Rattus norvegicus. The assay can be described thus: Max effect on heart rate of spontaneously hypertensive rats, 3-5 hr after peroral administration of 10 mg/kg of compound; significant decrease observed on 2nd and 3rd days. Particulars: route oral. In outline: as §1
Assay [9] concerns Rattus norvegicus. The description is as §2. To be noted: route oral. In outline:
as §1
This is another data set of the same source.

The subject of assay [10] is Rattus norvegicus. The assay can be described thus: Max effect on heart rate of spontaneously hypertensive rats, 3-5 hr after peroral administration of 3 mg/kg of compound; significant decrease observed on 2nd and 3rd days. Particulars: route oral. In outline:
as §1

The test system of assay [11] is Rattus norvegicus. The assay can be described thus: Maximum percent decrease in heart rate of spontaneously hypertensive rats, 4 hours after peroral administration of 50 mg/kg of compound. To be noted: route oral. In a few lines:
as §1

The subject of assay [12] is Rattus norvegicus. The assay can be described thus: Maximum percent decrease in heart rate of spontaneously hypertensive rats, 4 hr after peroral administration of 50 mg/kg of compound. Particulars: route oral. In outline:
as §1

Assay [13] deals with Rattus norvegicus. Put plainly: Maximum percent decrease in heart rate of spontaneously hypertensive rats, 3 hours after peroral administration of 50 mg/kg of compound. To be noted: route oral. In outline:
as §1

The test system of assay [14] is Rattus norvegicus. The assay can be described thus: Blood pressure rating in spontaneously hypertensive rats, 10 hr after peroral administration of 50 mg/kg of compound. To be noted: route oral. In a few lines: (§3)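 Conscious male SHR (Kyoto-Wistar origin, 22-24 weeks, 250-350 g) with indwelling catheters, given about 160 units heparin/day in saline. Only rats with mean blood pressure >150 mmHg and pulse pressure >25 mmHg were used, in groups of 3-4. Dosing was oral gavage at 2 mL/kg in 4% gum acacia suspension, as free base. Pressure was sampled 3 min of every 30 min, and 30-min means were compared with pretreatment values.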

For assay [15], the system named is Rattus norvegicus. Put plainly: Blood pressure rating in spontaneously hypertensive rats, 24 hr after peroral administration of 50 mg/kg of compound. To be noted: route oral. In outline: as §3
The test system of assay [16] is Rattus norvegicus. The assay can be described thus: Blood pressure rating in spontaneously hypertensive rats, 2 hr after peroral administration of 50 mg/kg of compound. Particulars: route oral. In a few lines: as §3
Assay [17] concerns Rattus norvegicus. The assay can be described thus: Maximum percent decrease in heart rate of spontaneously hypertensive rats, 10 hours after peroral administration of 50 mg/kg of compound. Particulars: route oral. In a few lines:
as §1

Assay [18] relates to Rattus norvegicus. The assay can be described thus: Effect on heart rate of spontaneously hypertensive rats, 10 hr after peroral administration of 10 mg/kg of compound. To be noted: route oral. In a few lines: as §1
The test system of assay [19] is Rattus norvegicus. The assay can be described thus: Effect on heart rate of spontaneously hypertensive rats, 10 hr after peroral administration of 3 mg/kg of compound. Particulars: route oral. In a few lines:
as §1

In assay [20] the test system is Rattus norvegicus. The assay can be described thus: Effect on heart rate of spontaneously hypertensive rats, 24 hr after peroral administration of 10 mg/kg of compound. Particulars: route oral. In outline: as §1
For assay [21], the system named is Rattus norvegicus. Put plainly: Effect on heart rate of spontaneously hypertensive rats, 24 hr after peroral administration of 3 mg/kg of compound. To be noted: route oral. In a few lines:
as §1

Assay [22] has as its system Rattus norvegicus. Put plainly: Effect on heart rate of spontaneously hypertensive rats, 2 hr after peroral administration of 10 mg/kg of compound. To be noted: route oral. In a few lines:
as §1

The subject of assay [23] is Rattus norvegicus. Put plainly: Effect on heart rate of spontaneously hypertensive rats, 2 hr after peroral administration of 3 mg/kg of compound. To be noted: route oral. In a few lines:
as §1

For assay [24], the species on record is Rattus norvegicus. Put plainly: Dose required to lower blood pressure by 30mmHg, 5-h post treatment. In outline:
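Conscious male SHR (22-24 weeks, 250-350 g) with indwelling catheters for continuous blood pressure and heart rate monitoring; only rats with mean pressure >150 mmHg and pulse pressure >25 mmHg were used. Oral gavage of a suspension in 4% gum acacia (2 mL/kg), doses as free base, groups of 3-4. Mean pressure was sampled 3 min per 30 min and compared with pretreatment; the value is the dose lowering pressure by 30 mmHg at 5 h.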

In assay [25] the test system is Rattus norvegicus. The assay can be described thus: Maximum percent decrease in heart rate of spontaneously hypertensive rats, 6 hours after peroral administration of 50 mg/kg of compound. To be noted: route oral. In outline:
(§4)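 Conscious male SHR (Kyoto-Wistar origin, 22-24 weeks, 250-350 g; mean BP >150 mmHg, pulse pressure >25 mmHg) with indwelling catheters, ~0.8 mL heparinized saline/day. Dosed by gavage as a 4% gum acacia suspension, 2 mL/kg, free-base doses, 3-4 rats per group. Heart rate was derived from the pulsatile pressure signal, sampled 3 min every 30 min, and 30-min means were compared with pretreatment values.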

Assay [26] deals with Rattus norvegicus. Put plainly: Effect on heart rate of spontaneously hypertensive rats, 18 hr after peroral administration of 10 mg/kg of compound. To be noted: route oral. In outline:
as §1

Assay [27] relates to Rattus norvegicus. Put plainly: Maximum percent decrease in heart rate of spontaneously hypertensive rats, 8 hr after peroral administration of 50 mg/kg of compound. Particulars: route oral. In a few lines: as §4
Assay [28] has as its system Rattus norvegicus. The assay can be described thus: Maximum percent decrease in heart rate of spontaneously hypertensive rats, 28 hours after peroral administration of 50 mg/kg of compound. To be noted: route oral. In a few lines:
as §1

Assay [29] deals with Rattus norvegicus. The assay can be described thus: Effect on heart rate of spontaneously hypertensive rats,18hours after peroral administration of 50 mg/kg of compound. Particulars: route oral. In a few lines: as §1
Assay [30] relates to Rattus norvegicus. The assay can be described thus: Maximum percent decrease in heart rate of spontaneously hypertensive rats, 5 hours after peroral administration of 50 mg/kg of compound. To be noted: route oral. In a few lines:
as §4

Assay [31] has as its system Rattus norvegicus. The assay can be described thus: Maximum effect on heart rate of spontaneously hypertensive rats, 18 hours after peroral administration of 10 mg/kg of compound. To be noted: route oral. In outline:
as §1

Assay [32] relates to Rattus norvegicus. Put plainly: Maximum effect on heart rate of spontaneously hypertensive rats, 3-5 hr after peroral administration of 10 mg/kg of compound. Particulars: route oral. In outline:
as §1

Assay [33] has as its system Rattus norvegicus. The assay can be described thus: Effect on heart rate of spontaneously hypertensive rats, 24 hours after peroral administration of 50 mg/kg of compound. Particulars: route oral. In a few lines:
as §1

Assay [34] deals with Rattus norvegicus. The assay can be described thus: Effect on heart rate of spontaneously hypertensive rats,24hours after peroral administration of 10 mg/kg of compound. To be noted: route oral. In outline: as §1

A value given as a limit tells only on which side of the number the result lay.

In the assay on Rattus norvegicus [1], `Nc1nc2nc(CO)ncc2cc1-c1c(Cl)cccc1Cl` yielded a Decrease of 17%. Further, the Activity rating in the assay with Rattus norvegicus [2] stood at 1; in the assay on Rattus norvegicus [3], 1; with Rattus norvegicus [4], 0.

`Nc1nc2ncncc2cc1-c1c(Cl)cccc1Cl`: the Decrease in the assay on Rattus norvegicus [5] is given as 22%. For the same molecule, the Activity rating in the assay with Rattus norvegicus [6] is listed as 0; in the assay on Rattus norvegicus [2], 0; in the assay with Rattus norvegicus [3], 2; in the assay with Rattus norvegicus [4] it was 0; in the assay on Rattus norvegicus [7], 0; in the assay with Rattus norvegicus [8] it was 0. For the same molecule, the Activity rating with Rattus norvegicus [9] and in the assay on Rattus norvegicus [10] was 0 throughout.

For `Cc1ncc2cc(-c3ccccc3C)c(N)nc2n1`, the Decrease in the assay with Rattus norvegicus [11] amounted to 22%. In addition, the Activity rating in the assay with Rattus norvegicus [2], in the assay with Rattus norvegicus [3] and with Rattus norvegicus [4] was 1 in each case.

With `Cc1ncc2cc(-c3ccccc3Br)c(N)nc2n1`, the Decrease in the assay with Rattus norvegicus [12] was 19%. Further, the Activity rating is on record as 1 in the assay on Rattus norvegicus [2], 0 in the assay on Rattus norvegicus [3], 1 with Rattus norvegicus [4] and 0 with Rattus norvegicus [7].

In the assay with Rattus norvegicus [13], `COCc1ncc2cc(-c3c(Cl)cccc3Cl)c(N)nc2n1` gave a Decrease of 14%. The Activity rating in the assay with Rattus norvegicus [14], with Rattus norvegicus [15] and with Rattus norvegicus [16] was 1 in each case.

`Cc1ncc2cc(-c3c(Cl)cccc3Cl)c(N)nc2n1` displayed a Decrease in the assay with Rattus norvegicus [17] of 32%. The Activity rating with Rattus norvegicus [18] turned out to be 1; in the assay on Rattus norvegicus [19], 1; in the assay on Rattus norvegicus [2] it was 3; in the assay on Rattus norvegicus [20], 1; in the assay with Rattus norvegicus [21] it was 1; in the assay on Rattus norvegicus [3], 3. Besides, the Activity rating with Rattus norvegicus [22], in the assay on Rattus norvegicus [23] and in the assay on Rattus norvegicus [4] was 1 in each case. Moreover, the ED30 in the assay listed under Rattus norvegicus [24] was determined as 17 mg/kg. In addition, the LD50 (in general, the dose at which mortality reaches 50%) in the assay listed under Rattus norvegicus [24] was over 7000 mg/kg.

`Cc1ncc2cc(-c3c(Br)cccc3Br)c(N)nc2n1` showed a Decrease in the assay with Rattus norvegicus [25] of 28%. In addition, the Activity rating turned out to be 2 with Rattus norvegicus [18]; 2 in the assay with Rattus norvegicus [2]; 1 in the assay on Rattus norvegicus [26]; 2 in the assay with Rattus norvegicus [3]; 1 in the assay with Rattus norvegicus [22]; 2 in the assay on Rattus norvegicus [4].

In the assay on Rattus norvegicus [27], `Cc1ncc2cc(-c3ccccc3Cl)c(N)nc2n1` came in with a Decrease of 16%. In addition, the Activity rating with Rattus norvegicus [2] is listed as 1; in the assay with Rattus norvegicus [3], 1; with Rattus norvegicus [4], 0.

Consider `Cc1cccc(C)c1-c1cc2cncnc2nc1N`, for which, in the assay on Rattus norvegicus [13], the Decrease was 12%. For the same molecule, the Activity rating with Rattus norvegicus [2] is recorded as 0; in the assay with Rattus norvegicus [4], 1.

With `Nc1nc2ncncc2cc1-c1c(Cl)cccc1Br`, the Decrease in the assay on Rattus norvegicus [28] is on record as 28%. Also, the Activity rating is recorded as 1 in the assay on Rattus norvegicus [18]; 2 in the assay with Rattus norvegicus [2]; 1 with Rattus norvegicus [20]; 1 in the assay on Rattus norvegicus [22]; 1 in the assay on Rattus norvegicus [4]; 1 in the assay with Rattus norvegicus [29].

In the assay on Rattus norvegicus [30], `Cc1ncc2cc(-c3c(Cl)cccc3Br)c(N)nc2n1` registered a Decrease of 26%. For the same molecule, the Activity rating in the assay with Rattus norvegicus [31] was found to be 0; in the assay on Rattus norvegicus [32], 1; in the assay on Rattus norvegicus [2] it was 2; with Rattus norvegicus [3], 2; in the assay with Rattus norvegicus [4], 2.

On to `Nc1nc2ncncc2cc1-c1ccccc1Cl`, for which the Activity rating in the assay with Rattus norvegicus [2], in the assay with Rattus norvegicus [33] and with Rattus norvegicus [4] was 0 each time.

Regarding `Nc1ncc2cc(-c3c(Cl)cccc3Cl)c(N)nc2n1`, the Decrease with Rattus norvegicus [5] was found to be 18%. Besides, the Activity rating in the assay with Rattus norvegicus [18] is 0; in the assay with Rattus norvegicus [2], 1; in the assay with Rattus norvegicus [3], 2; in the assay on Rattus norvegicus [22], 0; with Rattus norvegicus [4], 0; in the assay on Rattus norvegicus [34], 1.
